The source of these data is ChEMBL document CHEMBL4014267, “Anti-inflammatory and Antiosteoporosis Flavonoids from the Rhizomes of Helminthostachys zeylanica” (J Nat Prod, 2017).

Molecules are shown by their SMILES. Calls of active or inactive are those of the source. The calls are words filed in the database; no cut-off is given here.

Format in all cases: functional, cell-based
Test [1] concerns RAW264.7. Put plainly: Osteoblastogenic activity in mouse […] cells at 10 uM.
Test [2] concerns RAW264.7. The test is described as follows: Antiosteoporotic activity in mouse RAW264.7 cells assessed as inhibition of RANKL-induced osteoclast differentiation after 4 to 5 days by TRAP assay. The procedure, abridged: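 RAW264.7 macrophages were differentiated for 4−5 days in DMEM with 100 ng/mL recombinant murine RANKL, alone or with test agent at 1, 3, 10 or 20 μM. Cells were then fixed and TRAP activity was read with a p-nitrophenylphosphate reaction buffer.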

The test system of the next test is BV-2. Put plainly: Antiinflammatory activity in mouse BV2 cells assessed as inhibition of LPS-induced nitric oxide production after 24 hrs by Griess assay. As to conditions: BV-2, 24 h. The procedure, abridged:
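Murine BV2 microglia were grown in DMEM with 5% FBS and stimulated with LPS (0.5 μg/mL). NO was read as nitrite accumulated in the medium 24 h after stimulation, using Griess reagent.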
Background: Nitrite, measured by Griess reagent, commonly stands in for NO production.

For the compound `CC1(C)CCC[C@]2(C)Oc3c(O)cc4oc5c(=O)c6c(O)cc(O)cc6oc5c4c3C[C@H]12`, in the test with RAW264.7 [1], the result was inactive. Moreover, the figures for the IC50 with RAW264.7 [2] and in the test on BV-2 were 3.5 µM and 7 µM, respectively.
On the same counts, the results for `C=C1CCCC(C)(C)[C@H]1Cc1c(OC)cc2oc(-c3ccc(O)c(O)c3)c(OC)c(=O)c2c1O` are “inactive”, 3.2 µM and 6.7 µM.
The like results for `CC1=CCCC(C)(C)C1Cc1c(O)c(O)cc2oc3c(=O)c4c(O)cc(O)cc4oc3c12` (stereo not drawn) [UGONIN M] were, in that order, “inactive”, 2.5 µM and 10.1 µM.
On the same counts, the results for `CC1(C)CCC[C@]2(C)Oc3c(c(O)cc4oc(-c5ccc(O)c(O)c5)cc(=O)c34)C[C@H]12` are “inactive”, 4.6 µM and 19.7 µM.
`O=c1c(-c2ccc(O)cc2)coc2cc(O)cc(O)c12` [GENISTEIN]: in the test with RAW264.7 [2], the IC50 is 11.4 µM.
In the case of `CC1=CCCC(C)(C)C1Cc1c(O)cc(/C=C/c2ccc(O)cc2)cc1O` (stereo not drawn), in the test with BV-2, the IC50 amounted to 6.2 µM.
On the same count and under the same terms, then `S=C(S)N1CCCC1` [PYRROLIDINE DITHIOCARBAMATE], with 10.8 µM.
In the case of `CC1(C)CCC[C@@]2(C)Oc3c(c(O)cc4oc(-c5ccc(O)c(O)c5)cc(=O)c34)C[C@H]12`, the outcome in the test on RAW264.7 [1] was inactive. The IC50 is greater than 10 µM in the test on RAW264.7 [2] and 24.1 µM in the test on BV-2.
Regarding `CC1(C)CC=C[C@]2(C)Oc3c(O)cc4oc5c(=O)c6c(O)cc(O)cc6oc5c4c3C[C@H]12` [UGONIN O], the result in the test on RAW264.7 [1] was inactive. In addition, the IC50 came out at 3.3 µM in the test with RAW264.7 [2] and 7.7 µM in the test on BV-2.
The like results for `CC1=CCCC(C)(C)C12Cc1c(c(O)cc3oc4c(=O)c5c(O)cc(O)cc5oc4c13)O2` (stereo not drawn) were, in that order, “inactive”, 4.5 µM and 18 µM.
On the same counts, the results for `C=C1CCCC(C)(C)[C@H]1Cc1c(OC)cc2oc(-c3ccc(O)c(O)c3)cc(=O)c2c1O` are “Active”, 1.8 µM and 8.1 µM.
`C=C1CCCC(C)(C)[C@H]1Cc1c(O)cc2oc(-c3ccc(O)c(O)c3)cc(=O)c2c1O`: the IC50 with BV-2 was determined as 6.5 µM.

Usually IC50 stands for the concentration that gives 50% inhibition.
